TRPC6 activator: mouse TRPC6 channel activation; 0.13% of 310,000 active; B-score at 10 µM; HEK293-TRPC6 membrane potential dye fluorescence; active compounds read high;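 active = B-score of the integrated fluorescence ratio above library mean plus 3 SD, and starting fluorescence ratio within library mean plus 5 SD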;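 note: higher score means more depolarization so channel activation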
Target sequence (Q61143 whole entry, looked up): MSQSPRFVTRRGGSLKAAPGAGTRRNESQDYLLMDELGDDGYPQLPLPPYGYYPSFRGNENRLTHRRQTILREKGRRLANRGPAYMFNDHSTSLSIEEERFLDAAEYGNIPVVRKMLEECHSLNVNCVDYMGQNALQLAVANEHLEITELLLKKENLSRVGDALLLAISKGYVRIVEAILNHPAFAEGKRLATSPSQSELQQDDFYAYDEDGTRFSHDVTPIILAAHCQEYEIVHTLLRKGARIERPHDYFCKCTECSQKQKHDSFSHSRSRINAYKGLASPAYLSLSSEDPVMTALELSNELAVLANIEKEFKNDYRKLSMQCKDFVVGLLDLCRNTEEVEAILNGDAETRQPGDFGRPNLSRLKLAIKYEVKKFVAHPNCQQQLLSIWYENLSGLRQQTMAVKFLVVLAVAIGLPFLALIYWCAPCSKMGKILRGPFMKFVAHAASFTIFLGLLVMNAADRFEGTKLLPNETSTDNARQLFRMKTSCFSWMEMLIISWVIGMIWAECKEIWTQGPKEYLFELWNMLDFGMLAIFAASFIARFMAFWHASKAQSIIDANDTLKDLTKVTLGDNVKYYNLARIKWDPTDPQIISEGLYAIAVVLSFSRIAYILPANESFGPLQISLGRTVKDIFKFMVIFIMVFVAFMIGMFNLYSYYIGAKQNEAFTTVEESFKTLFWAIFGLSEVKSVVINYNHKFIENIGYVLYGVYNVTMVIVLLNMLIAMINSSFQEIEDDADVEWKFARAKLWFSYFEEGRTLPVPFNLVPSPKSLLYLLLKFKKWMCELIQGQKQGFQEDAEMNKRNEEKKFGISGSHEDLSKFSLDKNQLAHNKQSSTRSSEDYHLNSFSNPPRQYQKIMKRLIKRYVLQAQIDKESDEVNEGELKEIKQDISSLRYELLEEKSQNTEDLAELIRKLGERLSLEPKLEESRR
TRPC4 agonist: opens the mouse TRPC4 cation channel | 0.49% of 310,000 active | B-score at 10 µM | HEK293 TRPC4beta/mu-opioid, Fluo4 calcium fluorescence; active compounds read high | AID 2237;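 active = B-score above 5 SD of library B-scores, and initial fluorescence ratio not above library mean plus 5 SD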;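 note: positive B-score marks a calcium rise read as TRPC4 activation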
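System – HEK293 cells stably co-expressing mouse TRPC4beta and mu-opioid receptor · Signal – Fluo4 calcium-sensitive dye fluorescence, kinetic, 1 Hz baseline · Benchmarks – buffer (low) and maximal DAMGO (high) · Read-out – B score of integrated fluorescence ratio per well · Incubation – dye loading 45 min room temperature, 110 s kinetic read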
TRPC4 block: blocks the mouse TRPC4 cation channel | HEK293 TRPC4beta/mu-opioid, DAMGO-evoked Fluo4 calcium flux; active compounds read low | Q9QUQ5 | AID 2247 | 0.39% of 300,000 active | B-score at 10 µM;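 active = B-score over 3 SD under the library average, no early fluorescence shift, positive overall ratio signal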
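Signal: kinetic Fluo4 fluorescence imaging of calcium influx. Material: stable TRPC4beta/mu-opioid receptor HEK293 cells. Probe or stimulus: DAMGO in two steps, submaximal then maximal.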
TRPC6 inhibitor: mouse TRPC6 channel inhibition; AID 2553; 1.1% of 310,000 active; B-score at 10 µM; Q61143; HEK293-TRPC6, membrane potential dye, ACh-evoked depolarization; active compounds read low;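 active = B-score under library mean minus 3 SD, initial fluorescence not abnormally high, positive integrated signal ratio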;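 note: B-score derived from integrated fluorescence ratio over the kinetic read; more negative B-score means stronger inhibition of depolarization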
TRPC4 potent: TRPC4 (mouse) allosteric potentiation; B-score at 10 µM; 0.42% of 310,000 active; Q9QUQ5; HEK293 TRPC4beta/mu-opioid, DAMGO EC20, Fluo-4 Ca2+ flux; active compounds read high;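 active = B-score of calcium response area above 5 SD of library B-scores, with initial fluorescence ratio within 5 SD of library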;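 note: B-score of integrated fluorescence ratio over time as area under calcium response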
Kir21 inh: blocks the mouse Kir2.1 inward-rectifier potassium channel | P35561 | HEK293-Kir2.1, FluxOR thallium flux fluorescence; active compounds read low | B-score at 10 µM | 0.85% of 310,000 active | AID 1672;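 active = fluorescence ratio B-score at or below minus 3 SD of library scores, with starting-brightness B-score within 2 SD, cut at about -4.2 in these data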;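 note: channel flux triggered by added potassium and thallium sulfate stimulus; B-score of peak minus minimum fluorescence over baseline after thallium stimulus; more negative B-score means stronger Kir2.1 block with less thallium influx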
TRPC4 spec 2: mouse TRPC4 off-target activity of TRPC6 inhibitors, second screen. inhibition, % at 10 µM. HEK293 TRPC4/MOR, membrane potential dye fluorescence; channel activated by saturating DAMGO dose. shares compounds with TRPC6 inhibitor. 42% of 920 active;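 active = compounds whose fluorescence signal differed from control wells by over 3 SD, either direction, in both duplicate plates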
TRPC4 spec: tests whether TRPC6 inhibitors also affect mouse TRPC4 | shares compounds with TRPC6 inhibitor | HEK293 TRPC4/mu-opioid, membrane potential fluorescence | activity change, negative = inhibition, % at 10 µM | 61% of 920 active | AID 2777;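 active = rise or fall in signal beyond 3 SD of buffer-only wells in both replicate plates, either sign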;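 note: integrated kinetic ratio of fluorescence range over baseline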
HEK293 MPD ctr 2-1: second check of TRPC6 inhibitor effects in parental HEK293 cells. shares compounds with TRPC6 inhibitor. parental HEK293 membrane potential dye fluorescence; maximal acetylcholine challenge after compound addition. signal change vs control, % at 10 µM. 31% of 920 active;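 active = membrane potential signal moving either way by over 3 SD of the maximum-effect control, in both duplicate plates, meaning non-specific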
HEK293 MPD ctr-1: counter-screen for TRPC6 inhibitors: effect in parental HEK293 cells | shares compounds with TRPC6 inhibitor | parental HEK293 membrane potential dye fluorescence | membrane potential signal change, % at 10 µM | 60% of 920 active | AID 2780;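 active = membrane potential signal shifting up or down by more than 3 SD of buffer-only wells, on both duplicate plates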
HEK293 MPD ctr-2: counter-screen for TRPC6 modulators: effect in parental HEK293 cells | AID 488924 | membrane potential dye fluorescence | membrane potential signal change, % at 10 µM | 51% of 2,400 active | shares compounds with TRPC6 inhibitor;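 active = membrane potential signal moves up or down beyond 5 SD from buffer-only wells, on both duplicate plates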
HEK293 MPD ctr 2-2: second counter-screen for TRPC6 modulators: effect in parental HEK293 cells. shares compounds with TRPC6 inhibitor. 14% of 2,400 active. inhibition, % at 10 µM. membrane potential dye fluorescence; after compound, maximal acetylcholine stimulation;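 active = membrane potential signal drops by more than 5 SD from the mean control signal, in both duplicate plates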;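 note: plate controls were acetylcholine ECmax control wells for no effect and buffer only wells for full effect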
TRPC4 ctr mod: tests whether TRPC6 modulators also affect mouse TRPC4. percent change from control (negative = decrease, positive = increase), % at 10 µM. HEK293 TRPC4/mu-opioid, membrane potential fluorescence. shares compounds with TRPC6 inhibitor. 69% of 2,400 active;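 active = membrane potential signal moved up or down beyond 5 SD of buffer control wells, in both duplicate plates, actives on both sides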;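 note: plate controls were assay buffer wells for no effect and DAMGO maximal-effect wells for full effect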
TRPC4 ctr inh 2: mouse TRPC4 off-target activity of TRPC6 modulators, second screen. shares compounds with TRPC6 inhibitor. HEK293 TRPC4/mu-opioid, membrane potential dye fluorescence; stimulated with maximal-effect DAMGO. inhibition, % at 10 µM. 55% of 2,400 active. AID 488928;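 active = drop in membrane potential signal beyond 5 SD of the control wells in both duplicate plates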;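 note: TRPC4 counter screen for TRPC6 hits run under conditions tuned for TRPC6 not TRPC4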
TRPC6 inh conf: confirmation of mouse TRPC6 inhibitors. inhibition, % at 10 µM. AID 488960. 43% of 3,300 active. HEK293-TRPC6, membrane potential dye, ACh-evoked depolarization. shares compounds with TRPC6 inhibitor;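 active = fluorescence ratio falls more than 5 SD below the full-stimulation control mean, in both duplicate runs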;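 note: integrated fluorescence ratio of peak minus minimum over baseline after agonist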
TRPC6 act conf: mouse TRPC6 activator confirmation; shares compounds with TRPC6 inhibitor; HEK293-TRPC6 membrane potential dye fluorescence, FDSS; activation, % at 10 µM; 11% of 2,800 active;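 active = ratio signal rise beyond 5 SD above unstimulated control wells' mean, seen in both duplicate runs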;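 note: plate controls were buffer EC0 wells for no effect and acetylcholine ECmax response for full effect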
The depositor's hits bear a star; i = inactive; x = no result given. Hits are enriched below; roughly 2.9% of the tested compounds scored in any of these assays.

SMILES	TRPC6 activator	TRPC4 agonist	TRPC4 block	TRPC6 inhibitor	TRPC4 potent	Kir21 inh	HEK293 MPD ctr-2	HEK293 MPD ctr 2-2	TRPC4 ctr mod	TRPC4 ctr inh 2	TRPC6 inh conf	TRPC6 act conf	others
C=CCN1C(=O)/C(=c2\sc3nc(=O)c(Cc4ccccc4Cl)nn3c2=O)c2ccccc21	i	i	i	i	i	0.03	x	x	x	x	x	x
CC[N+](C)(C)CCN(Cc1ccc(Cl)cc1)c1ccccn1	i	i	i	-6.41*	i	1.23	i	i	i	i	i	i
CCN(CC(=O)NCc1ccc(Cl)cc1)C(=O)CCOc1ccc(C)cc1	i	i	i	i	i	-0.47	x	x	x	x	x	x
c1cnc2ccc(C(c3nnnn3C3CCCC3)N3CCSCC3)cc2c1 (stereo not drawn)	19.3*	i	i	-6.24*	i	-0.74	120.0%*	i	31.5%*	i	98.0%*	147.5%*
Cc1ccc2cc(CN(CCN3CCCC3)C(=O)Nc3ccccc3)c(=O)[nH]c2c1C	i	i	i	-4.98*	i	0.16	i	i	i	54.0%*	46.5%*	i
CCOc1cccc2sc(N(CCN(C)C)C(=O)/C=C/c3cccs3)nc12	i	i	i	i	i	1.03	x	x	x	x	x	x
Cn1cc(-c2nnc(-c3ccccc3)o2)c2ccccc21	i	i	i	i	i	-0.67	x	x	x	x	x	x
CC(CCc1ccccc1)NC(=O)CCCn1ncn2c(cc3occc32)c1=O (stereo not drawn)	i	i	i	i	i	1.58	x	x	x	x	x	x
CC(C)(C)c1cc(C(=S)N2CCN(CCO)CC2)cc(C(C)(C)C)c1O	i	i	i	i	i	0.06	x	x	x	x	x	x
CS(=O)(=O)N1CCN(c2ccccc2NC(=O)c2ccco2)CC1	i	i	i	i	i	1.43	x	x	x	x	x	x
Cc1nnc(SCC(=O)Nc2cc(Cl)ccc2Cl)n1CC1CCCO1 (stereo not drawn)	i	i	i	i	i	-1.83	x	x	x	x	x	x
N#Cc1cc2sc3nnc(-c4ccncc4)n3c2cc1C#N	i	i	i	-8.18*	i	-0.94	-367.5%*	85.5%*	-68.5%*	82.5%*	47.0%*	i
Cc1ccnc(SCCn2c(N3CCN(Cc4ccccc4)CC3)nc3c2c(=O)[nH]c(=O)n3C)n1	i	i	i	-10.2*	i	-0.52	-339.5%*	71.0%*	-61.0%*	57.0%*	59.0%*	i
COc1ccc(Cl)cc1NC(=O)CN1C(=O)NC2(CCCC2)C1=O	i	i	i	i	i	1.08	x	x	x	x	x	x
N=c1c(C(=O)NC2CCCCC2)cc2c(=O)n3ccccc3nc2n1Cc1ccc(F)cc1	i	i	i	i	i	-0.27	x	x	x	x	x	x
CCCCN(C)C(=O)CSc1nc(NCc2ccc(OC)cc2)c2ccccc2n1	i	i	i	-9.67*	i	-1.58	x	x	x	x	i	i	TRPC4 spec 2=67.5%*;TRPC4 spec=4.6%*;HEK293 MPD ctr 2-1=i;HEK293 MPD ctr-1=6.4%*
O=C(O)/C=C/C(=O)NC1CCCCCCCCCCC1	i	i	i	i	i	0.39	x	x	x	x	x	x
CCN(CC)CCNC1=NCCn2c1cc1cc(OC)ccc12	i	i	i	-6.7*	i	0.44	-145.5%*	i	-27.5%*	43.5%*	i	i
O=C1c2cccc3cccc(c23)C(=O)N1CCN1CCN(CC(O)COc2ccccc2)CC1 (stereo not drawn)	i	i	i	-5.19*	i	-0.11	i	i	i	i	i	i
Cc1ccc(-n2c(-c3ccc(Cl)cc3)c[n+]3c2CCC3)cc1	i	i	i	-5.23*	i	-1.15	i	i	i	46.0%*	i	i
O=C(CN1C(=O)NC2(CCCC2)C1=O)Nc1cc(C(F)(F)F)ccc1N1CCCCC1	i	i	i	i	i	-0.12	x	x	x	x	x	x
c1ccc2c(c1)CCc1ccccc1C2=C1CCNCC1	i	i	i	-7.19*	i	-3.02	x	x	x	x	i	i	TRPC4 spec 2=60.0%*;TRPC4 spec=3.8%*;HEK293 MPD ctr 2-1=i;HEK293 MPD ctr-1=2.8%*
COc1ccc(OCCNc2cc(N3CCCCC3)ccc2[N+](=O)[O-])cc1	i	i	i	i	i	-0.44	x	x	x	x	x	x
O=C(Nc1ccc(N2CCN(C(=O)c3ccccc3F)CC2)cc1)c1cncc(Br)c1	i	i	i	i	i	-0.01	x	x	x	x	x	x
CCOC(=O)c1ccc2nc(C)c3c(c2c1)OC(C)C3 (stereo not drawn)	i	i	i	-5.22*	i	2.53	-112.0%*	i	-13.0%*	i	i	i
COc1nc(Nc2cccc(F)c2)nc(OC)n1	i	i	i	i	i	-0.26	x	x	x	x	x	x
Cc1ccc(C)c(Nc2nc(N)c3ccccc3n2)c1	i	i	i	-15.9*	i	-3.34	x	x	x	x	89.6%*	i	TRPC4 spec 2=18.5%*;TRPC4 spec=-30.3%*;HEK293 MPD ctr 2-1=-3.0%*;HEK293 MPD ctr-1=-269.0%*

Bioassay records as filed in PubChem BioAssay.
